Tested on: MS2 coat protein
Experiment: apparent Kd, MS2 coat protein; higher = weaker binding; RNA-MaP array; FMN 200 µM where present
Summary of the method: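 Two titrations, one without ligand and one with constant ligand, were run with SNAP-549-labelled MS2 coat protein from 0.7 or 1.5 nM, doubling to 3 µM. The targets were designs transcribed by stalled E. coli RNA polymerase on Illumina sequencing-chip clusters, in 100 mM Tris-HCl pH 7.5, 80 mM KCl, 4 mM MgCl2, BSA, DTT, yeast tRNA and Tween-20. The apparent Kd is the median of filtered per-cluster binding-curve fits, with green signal normalised to red-channel RNA signal and control-cluster median Fmax.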

[1] = designed as: ON switch for flavin mononucleotide, no ligand
[2] = ligand present: flavin mononucleotide, designed as: ON switch for flavin mononucleotide
[3] = designed as: OFF switch for flavin mononucleotide, no ligand
[4] = ligand present: flavin mononucleotide, designed as: OFF switch for flavin mononucleotide

Sequence | apparent Kd [1] | apparent Kd [2] | apparent Kd [3] | apparent Kd [4]
AAAAAAAAAAACUAGGAUAUUUAACGGACAACAUGAGGAUCACCCAUGUCACAAAAAAAAAUAGUAAAGAAGGAGUAAAAAAAAAA | 32.7 nM | 31.8 nM | – | –
AAAAAAAAAACUGAGGAUAUCAGGGAUGGUACAUGAGGAUCACCCAUGUUGGCGGGCGAAGAAACUGAGAAGGCAGAAAAAAAAAA | 114 nM | 111 nM | – | –
AAAAAAAAAAGCUAGGAUAUCCAAAAAAAAACAUGAGGAUCACCCAUGUAAAAAAAAAAAAAAUGGGAGAAGGAGCAAAAAAAAAA | 52.4 nM | 26.9 nM | – | –
AAAAAAAAAAGGCAGGAUAUCCAAAAAAAAACAUGAGGAUCACCCAUGUAAAAAAAAAAAAAAUGGGAGAAGGGUCAAAAAAAAAA | 88.8 nM | 34 nM | – | –
AAAAAAAAAGUAGAGGAUAUCCAAAUGGCUACAUGAGGAUCACCCAUGUGAAGAAAAGCACAUGAGGAGAAGGCUACAAAAAAAAA | 26.7 nM | 13.5 nM | – | –
AAAAAACAUGAGGAUCACCCAUGUAAAAAAAUCACAGGAUAUAAGGUCGCGAAAGCGACCUUAGAAGGGUGAUCAA | 443 nM | 105 nM | – | –
AAAAAACAUGAGGAUCACCCAUGUAAAAAAAUCGCAGGAUAUAAGGUCGCGAAAGCGACCUUAGAAGGGCGAUCCU | 267 nM | 78.1 nM | – | –
AAAAAACAUGAGGAUCACCCAUGUAAUAAAACGUCAGGAUAUUGAUUUUAUUAUUUAUUGCGAGAAGGGACAAAAA | 37.1 nM | 24.4 nM | – | –
AAAAAACAUGAGGAUCACCCAUGUCAGGAUAUCUGUAUUCAAUCCUCGGAUUGAAUACAGAGAAGGGACAAAAA | – | – | 37.8 nM | 54.6 nM
AAAAAACAUGAGGAUCACCCAUGUCAGGAUAUUCGAAAAAAAAAAAAAAAAAAAAAAAGGAGAAGGGACGAAAA | – | – | 60.1 nM | 50 nM
AAAAACAGAGGAUAUACAAAAUUAUGACGAAAGUCAUAAAAACAUGAGGAUCACCCAUGUAGAAGGCUGGAAAA | – | – | 30.4 nM | 28.9 nM
AAAAAGGCAGGAUAUGCAUACACACAAAAAAAAAAACUGGGACAUGAGGAUCACCCAUGUAGAAGGGCCAAAAA | – | – | 29.4 nM | 25.9 nM
AAAAAGUGAGGAUAUGCACUGUCCUGUAGACGCGAGCAGUUGUAGAAGGCACAUGAGGAUCACCCAUGUUUAAA | – | – | 25.1 nM | 22.5 nM
AAAAAUGGAGGAUAUACAUGAGGAUCACCCAUGUGUGGGCAUACUAUGUCGGCGUCAGGUAGAAGGCCAAAAAA | – | – | 40.8 nM | 48.9 nM
AAAACAUGAGGAUCACCCAUGUAAAGAACGCUUAAUAGAUCUGAGGAUAUACUAGAAUUUAGGUAGUAGAAGGCAGUGGGUACA | 46.6 nM | 30.7 nM | – | –
AAAACAUGAGGAUCACCCAUGUAAAGAUCGGUUAAUAGAGGUGAGGAUAUACUAAAUUUUGGGUGGUAGAAGGCACUGGGUACA | 187 nM | 122 nM | – | –
AAAACGAUGUGAGGAUAUCACCGCUGUGACGGCUGAGAAGGCACAUGAGGAUCACCCAUGUGCAGGCGUGUGUGGGUAAUCCAA | – | – | 186 nM | 139 nM
AAAACUUCAGAGAAGGACCCAUUGGCGUAAUGGGUAGGAUAUCUGACUUGAGGUGUCCUGACAUGAGGAUCACCCAUGUAUAAA | – | – | 381 nM | 46 nM
AAAAGACAUGAGGAUCACCCAUGUUAAAACGUAGGAGGAUAUGUAUGGAAAACAUGCUGUACAGAAGGCCUGUGUC | 17.3 nM | 17.1 nM | – | –
AAAAGUAGAGGAUAUACAUGAGGAUCACCCAUGUAGAAAGGAAGUGUAUAUAUGGCAUGUAGAAGGCUACAUGA | – | – | 32.1 nM | 34.4 nM
AAAAUCAAAUGAGGAUAUUCAUACACUACAUACGGAGAAGGCAUACAAUCAUGAGGACAUGAGGAUCACCCAUGUUGUGACCAU | 29.9 nM | 20.9 nM | – | –
AAAAUCUAUAGAGGAUAUCCAUACGCUGCAUACGGAGAAGGCUAACAAUCAUGAGGACAUGAGGAUCACCCAUGUUGUGACCAU | 17.6 nM | 9.82 nM | – | –
AAAAUCUAUAGAGGAUAUCGUUUUUAAAGAAAAUGAGAAGGCUAACAAUCAUGAGGACAUGAGGAUCACCCAUGUUGUGACCAU | 19.6 nM | 10.2 nM | – | –
AAAAUCUAUUGAGGAUAUCGUUAUCAAAGAUAAUGAGAAGGCAAACAAUCAUGAGGACAUGAGGAUCACCCAUGUUGUGACCAU | 22.3 nM | 10.8 nM | – | –
AAAAUCUAUUGAGGAUAUUCAUACACUACAUACGAAGAAGGCAAACAAUCAUGAGGACAUGAGGAUCACCCAUGUUGUGACCAU | 24 nM | 15.5 nM | – | –
AAAAUGCAAGGAUAUACAUGAGGAUCACCCAUGUAGAAGGAAGCGAGGGUUUCCUGCUGUAGAAGGUGCUACAG | – | – | 23 nM | 20.5 nM
AAAAUGUAAGGAUAUGCUGCUCGUCACUUGCGUGAUGAGUAGCAGAAGGUACAUGAGGAUCACCCAUGUAAAGA | – | – | 32.7 nM | 45.8 nM
AAAAUUUAUUGAGGAUAUUCAUACACUGUAUACGGAGAAGGCAAACAAUCAUGAGGACAUGAGGAUCACCCAUGUUGUGACCAU | 18.5 nM | 12.2 nM | – | –

Sequence | apparent Kd [1] | apparent Kd [2] | apparent Kd [3] | apparent Kd [4]
AAACACAAACAUGAGGAUCACCCAUGUGGCGAAAGCCUUGGGAGAAGGGCGAUUGCAAAGCAAUCGCAGGAUAUUCGUAUUGUG | 370 nM | 26.9 nM | – | –
AAACACAAACAUGAGGAUCACCCAUGUUAUGAAGAUACUGGGAGAAGGGCGAUUGCAAAGCAAUCGCAGGAUAUUCGUAUUGUG | 50.4 nM | 14.5 nM | – | –
AAACAUGUCCGAGGAUAUCUGGAAACAUUUUCAAGAGAAGGCGGACAUGAGGAUCACCCAUGUCUCUCCUCAUCAACUACAAAU | – | – | 21.2 nM | 181 nM
AAAGCAACAUGAGGAUCACCCAUGUAGGAUAUCGCUAUUGUAAUCAUGAAACAUGAUUACAAUAGCGAGAAGGACAUAUGCUAA | – | – | 9.26 nM | 10.8 nM
AAAGCAACAUGAGGAUCACCCAUGUAGGAUAUCGCUAUUGUAAUCAUGAAACAUGAUUACAAUAGCGAGAAGGACAUAUGCUGG | – | – | 21.7 nM | 23.3 nM
AAAGCGUGAGGAUAUGAGGCGCCGGGCCGGUUGGUGCGGAUUCAGAAGGCACAUGAGGAUCACCCAUGUAGGAA | – | – | 23.4 nM | 36.2 nM
AAAGGACGAGGAUAUACAUGAGGAUCACCCAUGUAAAAAGCAUAAUAAAAUAACUUAUGUAGAAGGCGUCCAAA | – | – | 21.9 nM | 108 nM
AAAGUGUUAGGAUAUGUGAAGGCGUCUGAUAGACGAGGCCUGCAGAAGGGACAUGAGGAUCACCCAUGUAAAAA | – | – | 56.8 nM | 26 nM
AAAUAAAUCACAGGAUAUCUAGGGAUACAUGAGGAUCACCCAUGUUUGCAAAGAGAAGGGUGACAGUAUUAUCAGAUCAACAAU | 210 nM | 38.1 nM | – | –
AAAUAAAUUAGUAUGAUAUCUUCACAUGAGGAUCACCCAUGUCAGGAUAUUUGUCCUAAAAGGACAGAGAAGGGACAUACUAUA | – | – | 6.08 nM | 8.31 nM
AAAUAGACAGGAUAUGCAUGAAAAUUAAAAAAAAAAAAAAAACAUGAGGAUCACCCAUGUAGAAGGGUCAAAAA | – | – | 107 nM | 99.5 nM
AAAUAGAUACAUGAGGAUCACCCAUGUUAAUAGGUGUUUGUCAGAAGGCAUUAUGAGAGAAUUAAUGAGGAUAUGAAAUAUGAU | 39.3 nM | 22.8 nM | – | –
AAAUAGGCAGGAUAUACAUGAGGAUCACCCAUGUGCCUAUGAAAGGUAAUUUUGAAAGGUAGAAGGGCCUAAAA | – | – | 10.5 nM | 12.1 nM
AAAUAGUUAGGAUAUACAUGAGGAUCACCCAUGUGGACUUAUGGCGAUUAAUUUAGUGGUAGAAGGGACUCAAA | – | – | 53.8 nM | 51.4 nM
AAAUAUAAGCGAGGAUAUAUACAUGAGGAUCACCCAUGUCCCAUGUCAUGAGCAUCAGCCAUGUAGUAGAAGGCGCACAUGAGG | – | – | 100 nM | 53.5 nM
AAAUUCAGAGGAUAUGCGCAUAGAUAAGACUUUUUUUCUUAACAUGAGGAUCACCCAUGUAGAAGGCUGUAAUA | – | – | 18.4 nM | 16.7 nM
AAAUUUAACGAAGGAUAUGCUGACAUGAGGAUCACCCAUGUGUGCCUUGUGUUGCUGAUUAGGUUGCAGAAGGUCGUAUACAUA | – | – | 330 nM | 1230 nM
AAAUUUAACGAAGGAUAUGGAUACAUGAGGAUCACCCAUGUUUAUUUUGUGAUCUUGUAUAAGUACCAGAAGGUCGUAUACAUA | – | – | 165 nM | 459 nM
AACAAACAUGAGGAUCACCCAUGUAAGGAUAUACGAAACAAACAAACAAACAAACAAAGUAGAAGGUACAGGAA | – | – | 19.4 nM | 18.3 nM
AACAACCUAGGAUAUACAUGAGGAUCACCCAUGUUACUACUGGGUAAUCCCAAUUCGAGUAGAAGGAGGAUCAA | – | – | 47.7 nM | 87 nM
AACAAUAAGGAGGAUAUCGUAUCGGAAACGAUACGAGAAGGCUUAACAUGAGGAUCACCCAUGUUCCUCAAUAA | – | – | 31.6 nM | 60 nM
AACAAUCUAUCUGAGGAUAUCAUGAAAAAAACAUGAGGAUCACCCAUGUGCAGGAAAACUGCAUAUGAGAAGGCAGAUAGAUUGU | 603 nM | 26.2 nM | – | –
AACAGUACAGGAUAUACAUGAGGAUCACCCAUGUGAGAAUUAAGUGGCGUACCACAAAGUAGAAGGGUACUGGA | – | – | 36.9 nM | 133 nM
AACAGUACAGGAUAUACAUGAGGAUCACCCAUGUGAGAAUUAAGUGGCGUACCACAUAGUAGAAGGGUACUGGA | – | – | 71 nM | 156 nM
AACAUGGUAUCAGGAUAUGGGUGUCACAACCACUCAGAAGGGAUACCGAUGACAUGAGGAUCACCCAUGUCGCUAUUUACCUGU | 17.2 nM | 7.98 nM | – | –
AACAUGUCAGGAUAUGCAAAAGGAGACUGACACGCGAGUGAGCAGAAGGGACAUGAGGAUCACCCAUGUUCAAA | – | – | 18.3 nM | 16 nM
AACAUUCUAUCUCAGGAUAUCAUGUCAAAGACAUGAGGAUCACCCAUGUACCAGGAAACUGGUUAUGAGAAGGGAGAUAGAAUGA | 1220 nM | 227 nM | – | –

From the EternaBench riboswitch data
